Data as given in ChEMBL document CHEMBL1137728, “Synthesis of novel thiazolone-based compounds containing pyrazoline moiety and evaluation of their anticancer activity” (2009).

How the values were obtained:
Format in all cases: functional
[1] = Anticancer activity against human NCI60 cells assessed as cell growth at 10 uM after 48 hrs by SRB assay; conditions: NCI60, 48 h, read-out: Activity
How it was run: (§1)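 US NCI one-dose screen across about 60 human tumour cell lines. A single concentration of 10^-5 M was applied with 48 h continuous exposure. The end point was sulforhodamine B protein staining, read spectrophotometrically. Results are given as percent growth of treated cells relative to untreated controls.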

SR = assay: Anticancer activity against human SR cells assessed as cell growth at 10 uM after 48 hrs by SRB assay; conditions: read-out: Activity; how it was run: as §1
HT-29 = assay: Growth inhibition of human HT-29 cells after 48 hrs by SRB assay; conditions: HT-29, 48 h
How it was run: (§2)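 NCI five-dose screen across about 60 human tumour cell lines, at 10-fold dilutions from 10^-4 to 10^-8 M with 48 h continuous exposure, read by SRB. Percent growth used time-zero, untreated control and treated absorbances. GI50 was the concentration giving 50% lower net protein increase than controls. Values beyond the tested range were reported as more or less than the maximum or minimum concentration.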

SNB-75 = assay: Growth inhibition of human SNB75 cells after 48 hrs by SRB assay; conditions: SNB-75, 48 h; for TGI: read-out: pTGI (converted); how it was run: as §2
SK-MEL-28 = assay: Growth inhibition of human SK-MEL-28 cells after 48 hrs by SRB assay; conditions: SK-MEL-28, 48 h; how it was run: as §2
SK-MEL-5 [2] = assay: Growth inhibition of human SK-MEL-5 cells after 48 hrs by SRB assay; conditions: SK-MEL-5, 48 h; for TGI: read-out: pTGI (converted); how it was run: as §2
UACC-62 = assay: Growth inhibition of human UACC62 cells after 48 hrs by SRB assay; conditions: UACC-62, 48 h; how it was run: as §2
SK-MEL-5 [3] = assay: Anticancer activity against human SK-MEL-5 cells assessed as cell growth at 10 uM after 48 hrs by SRB assay; conditions: SK-MEL-5, 48 h, read-out: Activity; how it was run: as §1
HL-60(TB) = assay: Growth inhibition of human HL-60(TB) cells after 48 hrs by SRB assay; conditions: HL-60, 48 h
How it was run: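 Five-dose NCI-60 assay at 10-fold dilutions, 10^-4 to 10^-8 M, 48 h continuous exposure; SRB protein staining. Absorbance at time zero, untreated control and each concentration gives percent growth. GI50 is the concentration giving 50% lower net protein increase than controls. Values beyond the range tested are reported as above or below the extreme concentration.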

[4] = Growth inhibition of human […] cells after 48 hrs by SRB assay; conditions: for TGI: read-out: pTGI (converted); how it was run: as §2
HCT-15 = assay: Growth inhibition of human HCT15 cells after 48 hrs by SRB assay; conditions: HCT-15, 48 h; how it was run: as §2
KM12 = assay: Growth inhibition of human KM12 cells after 48 hrs by SRB assay; conditions: KM12, 48 h; how it was run: as §2
SF-268 = assay: Growth inhibition of human SF268 cells after 48 hrs by SRB assay; conditions: SF-268, 48 h; how it was run: as §2
SNB-19 = assay: Growth inhibition of human SNB19 cells after 48 hrs by SRB assay; conditions: SNB-19, 48 h; how it was run: as §2
U-251 = assay: Growth inhibition of human U251 cells after 48 hrs by SRB assay; conditions: U-251, 48 h; how it was run: as §2
LOX IMVI = assay: Growth inhibition of human LOXIMVI cells after 48 hrs by SRB assay; conditions: for TGI: read-out: pTGI (converted); how it was run: as §2
Malme-3M = assay: Growth inhibition of human MALME-3M cells after 48 hrs by SRB assay; how it was run: as §2
IGROV-1 = assay: Growth inhibition of human IGROV1 cells after 48 hrs by SRB assay; conditions: IGROV-1, 48 h; how it was run: as §2
OVCAR-3 = assay: Growth inhibition of human OVCAR-3 cells after 48 hrs by SRB assay; conditions: OVCAR-3, 48 h; how it was run: as §2
ACHN = assay: Growth inhibition of human ACHN cells after 48 hrs by SRB assay; how it was run: as §2
CAKI-1 = assay: Growth inhibition of human Caki1 cells after 48 hrs by SRB assay; conditions: CAKI-1, 48 h; how it was run: as §2
SN12C = assay: Growth inhibition of human SN12C cells after 48 hrs by SRB assay; how it was run: as §2
TK-10 = assay: Growth inhibition of human TK10 cells after 48 hrs by SRB assay; conditions: TK-10, 48 h; how it was run: as §2
UO-31 = assay: Growth inhibition of human UO31 cells after 48 hrs by SRB assay; conditions: UO-31, 48 h; how it was run: as §2
DU-145 [5] = assay: Growth inhibition of human DU145 cells after 48 hrs by SRB assay; conditions: DU-145, 48 h; how it was run: as §2
MCF7 = assay: Growth inhibition of human MCF7 cells after 48 hrs by SRB assay; conditions: MCF7, 48 h; how it was run: as §2
MDA-MB-231 = assay: Growth inhibition of human MDA-MB-231 cells after 48 hrs by SRB assay; conditions: MDA-MB-231, 48 h; how it was run: as §2
[6] = Growth inhibition of human Hs 578T cells after 48 hrs by SRB assay; how it was run: as §2
MDA-MB-435 = assay: Growth inhibition of human MDA-MB-435 cells after 48 hrs by SRB assay; conditions: MDA-MB-435, 48 h; how it was run: as §2
T47D = assay: Growth inhibition of human T47D cells after 48 hrs by SRB assay; how it was run: as §2
DU-145 [7] = assay: Anticancer activity against human DU145 cells assessed as cell growth at 10 uM after 48 hrs by SRB assay; conditions: DU-145, 48 h, read-out: Activity; how it was run: as §1
CCRF-CEM = assay: Growth inhibition of human CCRF-CEM cells after 48 hrs by SRB assay; how it was run: as §2
MOLT-4 [8] = assay: Growth inhibition of human MOLT4 cells after 48 hrs by SRB assay; conditions: MOLT-4, 48 h; how it was run: as §2
HOP-62 = assay: Growth inhibition of human HOP62 cells after 48 hrs by SRB assay; conditions: HOP-62, 48 h; how it was run: as §2
NCI-H460 = assay: Growth inhibition of human NCI-H460 cells after 48 hrs by SRB assay; conditions: NCI-H460, 48 h, read-out: pTGI (converted); how it was run: as §2
HCT-116 = assay: Growth inhibition of human HCT116 cells after 48 hrs by SRB assay; conditions: HCT-116, 48 h; how it was run: as §2
MOLT-4 [9] = assay: Anticancer activity against human MOLT4 cells assessed as cell growth at 10 uM after 48 hrs by SRB assay; conditions: MOLT-4, 48 h, read-out: Activity; how it was run: as §1

For O=C1N=C(N2N=C(c3ccccc3)CC2c2ccccc2O)S/C1=C\c1ccccc1Cl (stereo not drawn), the growth at 10 µM [1] was 102% and the growth at 10 µM (SR) was 45.6%.
With O=C1N=C(N2N=C(c3ccccc3)CC2c2ccccc2O)/C(=C/c2ccc(O)cc2)S1 (stereo not drawn) the GI50 (HT-29) was 1.91 µM, the GI50 (SNB-75) was 1.95 µM and the TGI (SNB-75) was 5.25 µM. The GI50 (SK-MEL-28) was 1.78 µM, the GI50 (SK-MEL-5 [2]) was 1.7 µM and the TGI (SK-MEL-5 [2]) was 3.31 µM. It also gave a GI50 (UACC-62) of 1.7 µM, a TGI (UACC-62; read-out: pTGI (converted)) of 3.31 µM and a growth at 10 µM (SK-MEL-5 [3]) of -96.3%. The growth at 10 µM [1] was 1.13%, the GI50 (HL-60(TB)) was 1.66 µM and the TGI (HL-60(TB); read-out: pTGI (converted)) was 4.9 µM. It also gave a GI50 [4] of 1.86 µM and a TGI [4] of 4.47 µM.
In the case of COc1cc(/C=C2/SC(N3N=C(c4ccccc4)CC3c3ccccc3O)=NC2=O)cc(OC)c1O (stereo not drawn), the GI50 (HCT-15) is reported as 1.23 µM, the TGI (HCT-15; read-out: pTGI (converted)) is reported as 2.69 µM and the GI50 (HT-29) is reported as 0.427 µM. It also gave a TGI (HT-29; read-out: pTGI (converted)) of 2.82 µM, a GI50 (KM12) of 1.82 µM and a TGI (KM12; read-out: pTGI (converted)) of 3.63 µM. The GI50 (SF-268) was 1.86 µM, the TGI (SF-268; read-out: pTGI (converted)) was 4.47 µM and the GI50 (SNB-19) was 1.78 µM. For the same molecule, the TGI (SNB-19; read-out: pTGI (converted)) was 3.72 µM, the GI50 (SNB-75) was 1.74 µM and the TGI (SNB-75) was 4.27 µM. The GI50 (U-251) was 1.51 µM, the TGI (U-251; read-out: pTGI (converted)) was 2.82 µM and the GI50 (LOX IMVI) was 1.55 µM. The TGI (LOX IMVI) was 2.95 µM, the GI50 (Malme-3M) was 2 µM and the TGI (Malme-3M; read-out: pTGI (converted)) was 4.9 µM. It also gave a GI50 (SK-MEL-5 [2]) of 1.91 µM, a TGI (SK-MEL-5 [2]) of 10.5 µM and a GI50 (IGROV-1) of 1.58 µM. For the same molecule, the TGI (IGROV-1; read-out: pTGI (converted)) was 2.88 µM, the GI50 (OVCAR-3) was 1.41 µM and the TGI (OVCAR-3; read-out: pTGI (converted)) was 2.82 µM. The GI50 (ACHN) was 1.17 µM, the TGI (ACHN; read-out: pTGI (converted)) was 10.2 µM and the GI50 (CAKI-1) was 1.02 µM. It also gave a TGI (CAKI-1; read-out: pTGI (converted)) of 3.24 µM, a GI50 (SN12C) of 1.58 µM and a TGI (SN12C; read-out: pTGI (converted)) of 4.9 µM. The GI50 (TK-10) was 1.78 µM, the TGI (TK-10; read-out: pTGI (converted)) was 3.98 µM and the GI50 (UO-31) was 1.91 µM. It also gave a TGI (UO-31; read-out: pTGI (converted)) of 4.27 µM, a GI50 (DU-145 [5]) of 1.55 µM and a TGI (DU-145 [5]; read-out: pTGI (converted)) of 3.09 µM. For the same molecule, the GI50 (MCF7) was 1.95 µM, the TGI (MCF7; read-out: pTGI (converted)) was 4.9 µM and the GI50 (MDA-MB-231) was 1.45 µM. The TGI (MDA-MB-231; read-out: pTGI (converted)) was 3.02 µM, the GI50 [6] was 1.38 µM and the TGI ([6]; read-out: pTGI (converted)) was 3.72 µM. The GI50 (MDA-MB-435) was 1.82 µM, the TGI (MDA-MB-435; read-out: pTGI (converted)) was 3.63 µM and the GI50 (T47D) was 1.78 µM. The TGI (T47D; read-out: pTGI (converted)) was 3.98 µM, the growth at 10 µM [1] was 42.6% and the growth at 10 µM (DU-145 [7]) was -57%. It also gave a GI50 (CCRF-CEM) of 2 µM, a TGI (CCRF-CEM; read-out: pTGI (converted)) of 5.62 µM and a GI50 (MOLT-4 [8]) of 1.7 µM. The GI50 [4] was 1.7 µM, the TGI [4] was 6.92 µM and the GI50 (HOP-62) was 0.759 µM. It also gave a TGI (HOP-62; read-out: pTGI (converted)) of 15.5 µM, a TGI (NCI-H460) of 3.31 µM and a GI50 (HCT-116) of 1.55 µM. The TGI (HCT-116; read-out: pTGI (converted)) was 2.95 µM.
For O=C1CSC(N2N=C(c3ccccc3)CC2c2ccccc2O)=N1 (stereo not drawn), the growth at 10 µM (MOLT-4 [9]) was -61.5% and the growth at 10 µM [1] was 101%.
Molecule O=C1N=C(N2N=C(c3ccccc3)CC2c2ccccc2O)/C(=C/c2ccc(Cl)cc2)S1 (stereo not drawn) has a GI50 (LOX IMVI) of 1.86 µM and a TGI (LOX IMVI) of 3.55 µM.
